27 compounds from ChEMBL document CHEMBL1134629, “Synthesis and biological evaluation of s-triazine substituted polyamines as potential new anti-trypanosomal drugs” (J Med Chem, 2001) can be followed below.

One experiment is filed under the species Rattus norvegicus. Description: Inhibitory activity against L-6 rat myoblast cells. It is filed as functional, cell-based. Put shortly:
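Noninfected rat L-6 skeletal myoblasts seeded at 2000 cells/well in RPMI 1640 with 10% FBS and 2 mM L-glutamine; serial drug dilutions as in the T. cruzi assay, 37 °C, 5% CO2; MIC determined microscopically after 4 days.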

Experiment [1] deals with Trypanosoma brucei rhodesiense. Nature of the experiment: Inhibitory activity against T.b. rhodesiense. It counts as functional, organism-based.
Experiment [2] in a line: Inhibitory activity against Trypanosoma cruzi. It counts as functional. Put shortly:
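L-6 myoblasts (2000/well, RPMI 1640, 10% FBS, 2 mM L-glutamine) infected after 24 h with 5000 trypomastigotes of T. cruzi Tulahuen C2C4 carrying LacZ plus serial drug dilution; 4 days at 37 °C, 5% CO2. Intracellular amastigote growth read via CPRG/Nonidet colour at 540 nm after 2-4 h; IC50 from sigmoidal inhibition curve.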

Experiment [3] has as its system Trypanosoma brucei brucei. Description: Inhibitory activity against Trypanosoma brucei. It is filed as functional, organism-based.
A further experiment has as its target T1, Adenosine transporter 1 (Trypanosoma brucei, UniProt Q9Y0I0).
T1 sequence (Q9Y0I0 whole entry): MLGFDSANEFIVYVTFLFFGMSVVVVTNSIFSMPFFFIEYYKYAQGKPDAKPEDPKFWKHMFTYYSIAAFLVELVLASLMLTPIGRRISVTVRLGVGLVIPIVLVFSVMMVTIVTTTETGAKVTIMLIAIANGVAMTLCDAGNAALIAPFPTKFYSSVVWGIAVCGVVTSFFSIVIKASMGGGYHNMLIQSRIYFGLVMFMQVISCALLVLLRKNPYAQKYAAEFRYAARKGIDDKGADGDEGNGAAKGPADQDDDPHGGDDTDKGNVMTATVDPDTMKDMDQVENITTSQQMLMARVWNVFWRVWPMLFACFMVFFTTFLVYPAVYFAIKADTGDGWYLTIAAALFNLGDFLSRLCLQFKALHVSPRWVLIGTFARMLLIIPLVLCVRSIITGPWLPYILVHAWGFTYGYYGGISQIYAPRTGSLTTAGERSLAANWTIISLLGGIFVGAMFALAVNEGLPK
Description: Ability to inhibit adenosine uptake by the P2 transporter in Trypanosoma brucei. Put shortly:
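T. b. brucei 427 cells (100 µL at 2 × 10⁸/mL) added to buffer with radiolabeled adenosine, 1 mM inosine to block P1 uptake, and varying inhibitor concentrations; 10 s at room temperature, then spun through 1-bromododecane oil, pellet radioactivity counted by scintillation. Apparent Ki from competitive inhibition equation; duplicate experiments.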

As usually defined, the IC50 is the concentration that gives 50% inhibition. A high value points to lower potency. `CCCCCCCCCCCCCCCCCCNc1nc(NC)nc(NC)n1`: the IC50 is 48.2 µM in the experiment filed under Rattus norvegicus, 14000 nM in experiment [1] and 12 µM in experiment [2].

In the case of `Nc1nc(N)nc(NCCCCCCCCCCCCNc2nc(N)nc(N)n2)n1`, the IC50 is 239 µM in the experiment listed under Rattus norvegicus, 13000 nM in experiment [1] and 6 µM in experiment [2].

The term Ki denotes the dissociation constant of the complex between target and ligand, obtained from inhibition or displacement. A higher Ki goes with a looser hold on the target. For `CN(C)c1nc(N)nc(CN(CCCNCCCCCCCCCNCCCN(Cc2nc(N)nc(N(C)C)n2)Cc2nc(N)nc(N(C)C)n2)Cc2nc(N)nc(N(C)C)n2)n1`, the IC50 in the experiment listed under Rattus norvegicus came out at 177 µM; in experiment [3], 3 µM; in experiment [1] it was 265 nM; in experiment [2], 54.8 µM. On Adenosine transporter 1, this compound registered a Ki of 17 µM.

As to `Nc1nc(N)nc(NCCCNC2CCC(NCCCNc3nc(N)nc(N)n3)CC2)n1` (centres undefined), the IC50 in the experiment listed under Rattus norvegicus was 338 µM; in experiment [3], > 100 µM; in experiment [1], > 152000 nM; in experiment [2], > 152 µM. The same compound returned a Ki at Adenosine transporter 1 of 125 µM.

For `CNc1nc(NC)nc(NCCCNCCCCCCCCCCCCNCCCN)n1`, the IC50 in the experiment listed under Rattus norvegicus stood at 57.7 µM; in experiment [3] it was 20 µM; in experiment [1], 580 nM; in experiment [2], 31 µM. In addition, the Ki at Adenosine transporter 1 was 25 µM.

Turning to `CN(C)c1nc(N)nc(NCCCNCCCCCCCCCNCCCNc2nc(N)nc(N(C)C)n2)n1`, the IC50 is 274 µM in the experiment listed under Rattus norvegicus, 40 µM in experiment [3], 9600 nM in experiment [1] and > 123 µM in experiment [2]. Also, the affinity on Adenosine transporter 1 corresponds to a Ki of 10 µM.

With `CN(C)c1nc(N)nc(NCCCNCCCCCCCCCCCCNCCCN)n1`, the IC50 in the experiment listed under Rattus norvegicus came to 39.9 µM; in experiment [3], 20 µM; in experiment [1], 940 nM; in experiment [2], 32 µM. At Adenosine transporter 1, this compound gave a Ki of 1 µM.

On to `CN(C)c1nc(N)nc(CN(CCCNCCCCCCCCCCCCNCCCN(Cc2nc(N)nc(N(C)C)n2)Cc2nc(N)nc(N(C)C)n2)Cc2nc(N)nc(N(C)C)n2)n1`, for which the IC50 is 105 µM in the experiment filed under Rattus norvegicus, 2 µM in experiment [3], 440 nM in experiment [1] and > 77 µM in experiment [2]. Besides, on Adenosine transporter 1, the affinity corresponds to a Ki of 4.6 µM.

Consider `CNc1nc(N)nc(NCCCNCCCCCCCCCNCCCNc2nc(N)nc(NC)n2)n1`, for which the IC50 in the experiment filed under Rattus norvegicus is 285 µM; in experiment [3] it was 53 µM; in experiment [1], 16000 nM; in experiment [2], > 135 µM. Besides, the Ki at Adenosine transporter 1 is 0.75 µM.

In the case of `CNc1nc(NC)nc(NCCCNCCCCCCCCCNCCCNc2nc(NC)nc(NC)n2)n1`, the IC50 in the experiment listed under Rattus norvegicus is 289 µM; in experiment [3], 4 µM; in experiment [1], 17000 nM; in experiment [2], > 130 µM. This compound yielded a Ki at Adenosine transporter 1 of 14 µM.

With `CNc1nc(NC)nc(NCCCNCCCCCCCCCCCCNCCCNc2nc(NC)nc(NC)n2)n1`, the IC50 came to 143 µM in the experiment listed under Rattus norvegicus, 17 µM in experiment [3], 2300 nM in experiment [1] and 18 µM in experiment [2]. The compound further showed a Ki at Adenosine transporter 1 of 3.2 µM.

Take `CNc1nc(N)nc(NCCCNCCCCCCCCCCCCNCCCN)n1`: the IC50 in the experiment listed under Rattus norvegicus is 127 µM; in experiment [3] it was > 200 µM; in experiment [1], 1100 nM; in experiment [2] it was > 154 µM. The compound further came in with a Ki on Adenosine transporter 1 of 0.41 µM.

`CNc1nc(N)nc(NCCCNCCCCCCCCCCCCNCCCNc2nc(N)nc(NC)n2)n1`: the figures for the IC50 in experiment [3], in experiment [1] and in experiment [2] were 2 µM, 9800 nM and 116 µM, respectively. The compound further returned a Ki on Adenosine transporter 1 of 0.135 µM.

Turning to `Nc1nc(N)nc(NCCCNCCCCNCCCNc2nc(N)nc(N)n2)n1`, the IC50 in the experiment listed under Rattus norvegicus is 353 µM; in experiment [3] it was > 100 µM; in experiment [1] it was 160000 nM; in experiment [2], > 160 µM. This compound also had a Ki at Adenosine transporter 1 of 72 µM.

In the case of `Nc1nc(N)nc(NCCCNCCCCCCCCCNCCCNc2nc(N)nc(N)n2)n1`, the figures for the IC50 in experiment [3], in experiment [1] and in experiment [2] were > 100 µM, 128000 nM and > 140 µM, respectively. For the same compound, the Ki on Adenosine transporter 1 amounted to 19 µM.

With `Nc1nc(N)nc(CN(CCCNCCCCCCCCCNCCCN(Cc2nc(N)nc(N)n2)Cc2nc(N)nc(N)n2)Cc2nc(N)nc(N)n2)n1`, the IC50 was 220 µM in the experiment listed under Rattus norvegicus, 32 µM in experiment [3], 4020 nM in experiment [1] and > 88 µM in experiment [2]. In addition, at Adenosine transporter 1, the Ki amounted to 82 µM.

In the case of `CN(C)c1nc(NCCCNCCCCCCCCCNCCCNc2nc(N(C)C)nc(N(C)C)n2)nc(N(C)C)n1`, the IC50 in the experiment filed under Rattus norvegicus came to 37.7 µM; in experiment [3], 32 µM; in experiment [1], 1200 nM; in experiment [2] it was 16 µM. The affinity on Adenosine transporter 1 corresponds to a Ki of 29 µM.

With `CN(C)c1nc(NCCCNCCCCCCCCCCCCNCCCNc2nc(N(C)C)nc(N(C)C)n2)nc(N(C)C)n1`, the IC50 came to 6.8 µM in the experiment listed under Rattus norvegicus, 1.7 µM in experiment [3], 810 nM in experiment [1] and 0.8 µM in experiment [2]. At Adenosine transporter 1, this compound returned a Ki of 2.5 µM.

Regarding `CNc1nc(CN(CCCNCCCCCCCCCCCCNCCCN(Cc2nc(NC)nc(NC)n2)Cc2nc(NC)nc(NC)n2)Cc2nc(NC)nc(NC)n2)nc(NC)n1`, the IC50 was 76.6 µM in the experiment listed under Rattus norvegicus, 2.9 µM in experiment [3], 180 nM in experiment [1] and > 77 µM in experiment [2]. The compound also returned an inhibitory constant (Ki) on Adenosine transporter 1 of 2.4 µM.

For the compound `CN(C)c1nc(N)nc(NCCCNCCCCCCCCCCCCNCCCNc2nc(N)nc(N(C)C)n2)n1`, the IC50 is 50.9 µM in the experiment filed under Rattus norvegicus, > 100 µM in experiment [3], 3500 nM in experiment [1] and 9.7 µM in experiment [2]. The compound further came in with a Ki at Adenosine transporter 1 of 0.24 µM.

Take `CN(C)c1nc(NCCCNCCCCCCCCCCCCNCCCN)nc(N(C)C)n1`: the IC50 in the experiment listed under Rattus norvegicus was found to be 14.2 µM; in experiment [3], 14.7 µM; in experiment [1] it was 1300 nM; in experiment [2] it was 0.71 µM. This compound also showed a Ki on Adenosine transporter 1 of 0.6 µM.

For the compound `Nc1nc(N)nc(NCCCNC2CCCCC2NCCCNc2nc(N)nc(N)n2)n1` (centres undefined), the IC50 is 338 µM in the experiment filed under Rattus norvegicus, > 100 µM in experiment [3], > 152000 nM in experiment [1] and > 152 µM in experiment [2]. For the same compound, the Ki on Adenosine transporter 1 was found to be 55 µM.

Consider `Nc1nc(N)nc(NCCCNCCCCCCCCCCCCNCCCNc2nc(N)nc(N)n2)n1`, for which the IC50 in the experiment listed under Rattus norvegicus was 295 µM; in experiment [3] it was > 100 µM; in experiment [1], 16000 nM; in experiment [2], > 13 µM. The compound also had a Ki on Adenosine transporter 1 of 0.5 µM.

`CNc1nc(CN(CCCNCCCCCCCCCNCCCN(Cc2nc(NC)nc(NC)n2)Cc2nc(NC)nc(NC)n2)Cc2nc(NC)nc(NC)n2)nc(NC)n1`: the IC50 amounted to 177 µM in the experiment listed under Rattus norvegicus, 0.1 µM in experiment [3], 265 nM in experiment [1] and 76.8 µM in experiment [2]. For the same compound, the Ki at Adenosine transporter 1 turned out to be 30 µM.

For `CC(CNCCCNc1nc(N)nc(N)n1)NCCCNc1nc(N)nc(N)n1` (centres undefined), the IC50 in the experiment filed under Rattus norvegicus was 362 µM; in experiment [3], > 100 µM; in experiment [1] it was > 163000 nM; in experiment [2] it was > 163 µM. The Ki at Adenosine transporter 1 was found to be 163 µM.

As to `CNc1nc(NC)nc(NCCCNCCCCCCCCCNCCCN)n1`, the IC50 worked out at 135 µM in the experiment listed under Rattus norvegicus, 84 µM in experiment [3], 940 nM in experiment [1] and 23 µM in experiment [2]. This compound also gave a Ki at Adenosine transporter 1 of 17 µM.

As to `Nc1nc(N)nc(CN(CCCNCCCCCCCCCCCCNCCCN(Cc2nc(N)nc(N)n2)Cc2nc(N)nc(N)n2)Cc2nc(N)nc(N)n2)n1`, the IC50 in the experiment listed under Rattus norvegicus was 188 µM; in experiment [3], 21 µM; in experiment [1] it was 570 nM; in experiment [2], > 85 µM. This compound also registered a Ki at Adenosine transporter 1 of 6.7 µM.
